Source: ChEMBL document CHEMBL5724801, “EUbOPEN Chemogenomics Library - Multiplex” (2024)
Several values for one entry are separate records, joined by “and”; a condition that tells them apart may be missing. Equal values may be shown once.

Tested on: U2OS
Test: Multiplex assay against U2OS
Type: toxicity, cell-based
Details: human
Summary of the method: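 With compound added, live cells were imaged on a CQ1 microscope at 37°C and 5% CO2; staining with Hoechst33342, BioTracker Green Microtubule Cytoskeleton Dye, MitoTracker Red and Annexin V Alexa Fluor 680 had been done at seeding. The CellPathfinder machine-learning gating scheme split cells into Hoechst high-intensity objects or normal cells, normal cells into healthy, pyknosed or fragmented nuclei, and pyknosed cells into mitotic or apoptotic. The tubulin, mitochondrial-mass and membrane-permeability phenotypes are per cents of healthy-nucleus cells.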

[1] = 12 h, 1 µM, compound concentration 1 uM
[2] = 12 h, 10 µM, compound concentration 10 uM
[3] = 24 h, 1 µM, compound concentration 1 uM
[4] = 24 h, 10 µM, compound concentration 10 uM
[5] = 48 h, 1 µM, compound concentration 1 uM
[6] = 48 h, 10 µM, compound concentration 10 uM

**Q.** Which results are given for `CCc1nn2c(C)cc(C)nc2c1Cc1ccc(-c2nnc(C3CCNCC3)o2)cc1`?
**A.** Population Apoptotic (%) [1]: 42% and 85%; Population Healthy Nuclei (%) [1]: 60% and 84%; Population Hoechst High Intensity Objects (%) [1]: 3% and 2%; Population Membrane Permeable-Phenotype (%) [1]: 12% and 14%; Population Mitochondria Different-Phenotype (%) [1]: 10% and 17%; Population Normal (%) [1]: 96% and 97%; Population Pyknosed Nuclei (%) [1]: 10% and 6%; Population Tubulin-Different-Phenotype (%) [1]: 11% and 4%; Total Cell Count [1]: 251 and 110; Population Apoptotic (%) [2]: 68% and 77%; Population Fragmented Nuclei (%) [2]: 24% and 8%; Population Healthy Nuclei (%) [2]: 55% and 76%; Population Hoechst High Intensity Objects (%) [2]: 5% and 2%; Population Membrane Permeable-Phenotype (%) [2]: 26% and 30%; Population Mitochondria Different-Phenotype (%) [2]: 43% and 62%; Population Mitotic Cells (%) [2]: 31% and 22%; Population Normal (%) [2]: 94% and 97%; Population Pyknosed Nuclei (%) [2]: 20% and 14%; Population Tubulin-Different-Phenotype (%) [2]: 28% and 44%; Total Cell Count [2]: 214 and 129; Population Apoptotic (%) [3]: 80% and 87%; Population Fragmented Nuclei (%) [3]: 26% and 13%; Population Healthy Nuclei (%) [3]: 63% and 80%; Population Hoechst High Intensity Objects (%) [3]: 2% and 3%; Population Membrane Permeable-Phenotype (%) [3]: 4% and 7%; Population Mitochondria Different-Phenotype (%) [3]: 6% and 12%; Population Mitotic Cells (%) [3]: 20% and 12%; Population Normal (%) [3]: 97% and 96%; Population Pyknosed Nuclei (%) [3]: 10% and 6%; Population Tubulin-Different-Phenotype (%) [3]: 3%; Total Cell Count [3]: 296 and 130; Population Apoptotic (%) [4]: 77% and 71%; Population Fragmented Nuclei (%) [4]: 24% and 15%; Population Healthy Nuclei (%) [4]: 55% and 71%; Population Hoechst High Intensity Objects (%) [4]: 3%; Population Membrane Permeable-Phenotype (%) [4]: 9% and 16%; Population Mitochondria Different-Phenotype (%) [4]: 40% and 61%; Population Mitotic Cells (%) [4]: 22% and 28%; Population Normal (%) [4]: 96%; Population Pyknosed Nuclei (%) [4]: 19% and 13%; Total Cell Count [4]: 236 and 163; Population Apoptotic (%) [5]: 90% and 85%; Population Fragmented Nuclei (%) [5]: 17% and 12%; Population Healthy Nuclei (%) [5]: 71% and 72%; Population Hoechst High Intensity Objects (%) [5]: 2%; Population Membrane Permeable-Phenotype (%) [5]: 6% and 7%; Population Mitochondria Different-Phenotype (%) [5]: 2% and 6%; Population Mitotic Cells (%) [5]: 10% and 14%; Population Normal (%) [5]: 97%; Population Pyknosed Nuclei (%) [5]: 10% and 14%; Population Tubulin-Different-Phenotype (%) [5]: 4%; Total Cell Count [5]: 376 and 187; Population Apoptotic (%) [6]: 82% and 75%; Population Fragmented Nuclei (%) [6]: 24% and 12%; Population Healthy Nuclei (%) [6]: 55% and 71%; Population Hoechst High Intensity Objects (%) [6]: 2%; Population Membrane Permeable-Phenotype (%) [6]: 10% and 22%; Population Mitochondria Different-Phenotype (%) [6]: 29% and 31%; Population Mitotic Cells (%) [6]: 17% and 24%; Population Normal (%) [6]: 97%; Population Pyknosed Nuclei (%) [6]: 19% and 15%; Total Cell Count [6]: 290 and 219

**Q.** How did the “Population Apoptotic (%)” value [1] turn out when `N[C@](CC1c2ccccc2Oc2ccccc21)(C(=O)O)[C@H]1C[C@@H]1C(=O)O` was run?
**A.** The value was 80% and 72%.

**Q.** What about the “Population Fragmented Nuclei (%)” value [1] of the same molecule?
**A.** Its value is 22% and 10%.

**Q.** And the “Population Healthy Nuclei (%)” value [1]?
**A.** Its value is 67% and 79%.

**Q.** What about the “Population Hoechst High Intensity Objects (%)” value [1] of the same molecule?
**A.** Its value is 1%.

**Q.** And the “Population Membrane Permeable-Phenotype (%)” value [1]?
**A.** Its value is 6% and 1%.

**Q.** What about the “Population Mitochondria Different-Phenotype (%)” value [1] of the same molecule?
**A.** The value was 2% and 8%.

**Q.** What about the “Population Mitotic Cells (%)” value [1] of the same molecule?
**A.** The value was 20% and 27%.

**Q.** What about the “Population Normal (%)” value [1] of the same molecule?
**A.** The value was 98%.

**Q.** And the “Population Pyknosed Nuclei (%)” value [1]?
**A.** The value was 9%.

**Q.** And the “Population Tubulin-Different-Phenotype (%)” value [1]?
**A.** The value was 4% and 3%.

**Q.** What about the “Total Cell Count” value [1] of the same molecule?
**A.** The value was 218 and 114.

**Q.** And the “Population Apoptotic (%)” value [2]?
**A.** Its value is 84% and 83%.

**Q.** And the “Population Fragmented Nuclei (%)” value [2]?
**A.** Its value is 18% and 19%.

**Q.** What about the “Population Healthy Nuclei (%)” value [2] of the same molecule?
**A.** Its value is 72% and 76%.

**Q.** What about the “Population Hoechst High Intensity Objects (%)” value [2] of the same molecule?
**A.** The value was 3% and 0%.

**Q.** And the “Population Membrane Permeable-Phenotype (%)” value [2]?
**A.** Its value is 5% and 7%.

**Q.** And the “Population Mitochondria Different-Phenotype (%)” value [2]?
**A.** The value was 3% and 0%.

**Q.** What about the “Population Mitotic Cells (%)” value [2] of the same molecule?
**A.** The value was 16%.

**Q.** And the “Population Normal (%)” value [2]?
**A.** Its value is 96% and 100%.

**Q.** And the “Population Pyknosed Nuclei (%)” value [2]?
**A.** The value was 8% and 4%.

**Q.** And the “Population Tubulin-Different-Phenotype (%)” value [2]?
**A.** Its value is 2%.

**Q.** And the “Total Cell Count” value [2]?
**A.** Its value is 295 and 141.

**Q.** What about the “Population Apoptotic (%)” value [3] of the same molecule?
**A.** Its value is 78% and 63%.

**Q.** And the “Population Fragmented Nuclei (%)” value [3]?
**A.** The value was 20% and 14%.

**Q.** What about the “Population Healthy Nuclei (%)” value [3] of the same molecule?
**A.** The value was 70% and 77%.

**Q.** And the “Population Hoechst High Intensity Objects (%)” value [3]?
**A.** Its value is 1% and 0%.

**Q.** What about the “Population Membrane Permeable-Phenotype (%)” value [3] of the same molecule?
**A.** Its value is 1% and 4%.

**Q.** What about the “Population Mitochondria Different-Phenotype (%)” value [3] of the same molecule?
**A.** The value was 1% and 5%.

**Q.** What about the “Population Mitotic Cells (%)” value [3] of the same molecule?
**A.** Its value is 21% and 36%.

**Q.** And the “Population Normal (%)” value [3]?
**A.** The value was 98% and 99%.

**Q.** And the “Population Pyknosed Nuclei (%)” value [3]?
**A.** Its value is 8%.

**Q.** What about the “Population Tubulin-Different-Phenotype (%)” value [3] of the same molecule?
**A.** Its value is 1% and 2%.

**Q.** And the “Total Cell Count” value [3]?
**A.** Its value is 272 and 137.

**Q.** What about the “Population Apoptotic (%)” value [4] of the same molecule?
**A.** Its value is 80% and 81%.

**Q.** And the “Population Fragmented Nuclei (%)” value [4]?
**A.** The value was 13% and 15%.

**Q.** And the “Population Healthy Nuclei (%)” value [4]?
**A.** The value was 79% and 77%.

**Q.** And the “Population Hoechst High Intensity Objects (%)” value [4]?
**A.** Its value is 3% and 0%.

**Q.** What about the “Population Membrane Permeable-Phenotype (%)” value [4] of the same molecule?
**A.** Its value is 3% and 8%.

**Q.** And the “Population Mitochondria Different-Phenotype (%)” value [4]?
**A.** Its value is 3% and 1%.

**Q.** What about the “Population Mitotic Cells (%)” value [4] of the same molecule?
**A.** The value was 20% and 18%.

**Q.** What about the “Population Normal (%)” value [4] of the same molecule?
**A.** Its value is 96% and 99%.

**Q.** And the “Population Pyknosed Nuclei (%)” value [4]?
**A.** The value was 7% and 6%.

**Q.** What about the “Population Tubulin-Different-Phenotype (%)” value [4] of the same molecule?
**A.** Its value is 1% and 3%.

**Q.** What about the “Total Cell Count” value [4] of the same molecule?
**A.** The value was 365 and 164.

**Q.** What about the “Population Apoptotic (%)” value [5] of the same molecule?
**A.** Its value is 89% and 85%.

**Q.** And the “Population Fragmented Nuclei (%)” value [5]?
**A.** Its value is 14% and 16%.

**Q.** And the “Population Healthy Nuclei (%)” value [5]?
**A.** The value was 75% and 72%.

**Q.** And the “Population Hoechst High Intensity Objects (%)” value [5]?
**A.** The value was 2% and 1%.

**Q.** What about the “Population Membrane Permeable-Phenotype (%)” value [5] of the same molecule?
**A.** The value was 3% and 5%.

**Q.** What about the “Population Mitochondria Different-Phenotype (%)” value [5] of the same molecule?
**A.** Its value is 1% and 3%.

**Q.** And the “Population Mitotic Cells (%)” value [5]?
**A.** The value was 10% and 15%.

**Q.** And the “Population Normal (%)” value [5]?
**A.** Its value is 97% and 98%.

**Q.** What about the “Population Pyknosed Nuclei (%)” value [5] of the same molecule?
**A.** Its value is 9% and 10%.

**Q.** What about the “Population Tubulin-Different-Phenotype (%)” value [5] of the same molecule?
**A.** Its value is 1% and 4%.

**Q.** What about the “Total Cell Count” value [5] of the same molecule?
**A.** The value was 403 and 190.

**Q.** What about the “Population Apoptotic (%)” value [6] of the same molecule?
**A.** The value was 90% and 81%.

**Q.** What about the “Population Fragmented Nuclei (%)” value [6] of the same molecule?
**A.** The value was 15% and 12%.

**Q.** What about the “Population Healthy Nuclei (%)” value [6] of the same molecule?
**A.** The value was 77% and 78%.

**Q.** And the “Population Hoechst High Intensity Objects (%)” value [6]?
**A.** Its value is 1% and 0%.

**Q.** What about the “Population Membrane Permeable-Phenotype (%)” value [6] of the same molecule?
**A.** Its value is 4% and 7%.

**Q.** And the “Population Mitochondria Different-Phenotype (%)” value [6]?
**A.** The value was 3% and 1%.

**Q.** And the “Population Mitotic Cells (%)” value [6]?
**A.** Its value is 10% and 18%.

**Q.** And the “Population Normal (%)” value [6]?
**A.** Its value is 98% and 100%.

**Q.** And the “Population Pyknosed Nuclei (%)” value [6]?
**A.** Its value is 7% and 9%.

**Q.** And the “Population Tubulin-Different-Phenotype (%)” value [6]?
**A.** Its value is 2% and 3%.

**Q.** What about the “Total Cell Count” value [6] of the same molecule?
**A.** Its value is 554 and 238.
